In ChEMBL document CHEMBL4665669, “Novel tertiary sulfonamide derivatives containing benzimidazole moiety as potent anti-gastric cancer agents: Design, synthesis and SAR studies” (Eur J Med Chem, 2019):
Activity calls are given as the source filed them.

What was measured:
HGC-27 [1] = experiment: Inhibition of Akt/mTOR signalling pathway in human HGC-27 cells assessed as decrease in mTOR phosphorylation at Ser2448 residue at 0.5 to 1.5 umol/L after 48 hrs by Western blot analysis; assay type: cell-based; details: dose micromol/L 0.5-1.5, time 48.0 hrs
Outline: (§1)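 Cells treated with graded concentrations or DMSO for 48 h, then harvested and lysed. Lysates denatured, resolved by SDS-PAGE and transferred to nitrocellulose. Membranes blocked with 5% skimmed milk and probed with primary antibodies at 4 °C for 8 h, then with secondary antibodies. Bands detected by ECL.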

HGC-27 [2] = experiment: Induction of apoptosis in human HGC-27 cells assessed as upregulation of NOXA level at 0.5 to 1.5 umol/L after 48 hrs Western blot analysis; assay type: functional, cell-based; details: dose micromol/L 0.5-1.5, time 48.0 hrs
Outline: (§2)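 Western blot. Cells were treated with compound concentrations or DMSO for 48 h, then lysed, and lysates were denatured, run on SDS-PAGE and transferred to nitrocellulose. After blocking in 5% skimmed milk, membranes were incubated with primary antibodies at 4 °C for 8 h, then secondary antibodies, with ECL detection.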

SGC-7901 [3] = experiment: Induction of apoptosis in human SGC-7901 cells after 48 hrs by flow cytometry analysis; assay type: functional, cell-based; details: dose micromol/L 0.5-1.5, time 48.0 hrs
HGC-27 [4] = experiment: Cell cycle arrest at G2 phase in human HGC-27 cells assessed as downregulation of Cyclin B level at 0.5 to 1.5 umol/L after 48 hrs by Western blot analysis; assay type: functional, cell-based; details: dose micromol/L 0.5-1.5, time 48.0 hrs; outline: as §2
HGC-27 [5] = experiment: Inhibition of colony formation in human HGC-27 cells at 0.5 to 1.5 umol/L after 7 days by crystal violet staining based assay; assay type: functional, cell-based; details: dose micromol/L 0.5-1.5, time 7.0 day
Outline: (§3)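 5000 cells per well seeded and held 24 h at 37 °C, 5% CO2, then exposed to graded concentrations (0.5, 1, 1.5 µmol/L). After 7 days the medium was removed and wells were washed twice with PBS. Colonies fixed in 4% paraformaldehyde and stained with 0.1% crystal violet.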

HGC-27 [6] = experiment: Inhibition of Ras/Raf/MEK/ERK signalling pathway in human HGC-27 cells assessed as decrease in MEK1 phosphorylation after 48 hrs by Western blot analysis; assay type: cell-based; details: dose micromol/L 0.5-1.5, time 48.0 hrs; outline: as §1
SGC-7901 [7] = experiment: Anticancer activity against human SGC-7901 cells assessed as cell growth at 0.5 to 1.5 umol/L after 48 hrs by MTT assay relative to control; assay type: functional; details: dose micromol/L 0.5-1.5
HGC-27 [8] = experiment: Induction of apoptosis in human HGC-27 cells assessed as downregulation of XIAP level at 0.5 to 1.5 umol/L after 48 hrs Western blot analysis; assay type: functional, cell-based; details: dose micromol/L 0.5-1.5, time 48.0 hrs; outline: as §2
[9] = Selectivity index, ratio of IC50 for human GES1 cells to IC50 for human MGC-803 cells assessed as inhibition of cell proliferation after 48 hrs by MTT assay
Outline: (§4)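 Fold selectivity is the IC50 in GES-1 normal gastric epithelial cells divided by the IC50 in the gastric cancer line (HGC-27, MGC-803 or SGC-7901). Both IC50s come from 48 h exposure, MTT (4 h, 37 °C), DMSO solubilisation and 490 nm absorbance, with three independent experiments.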

SGC-7901 [10] = experiment: Induction of apoptosis in human SGC-7901 cells assessed as downregulation of XIAP level at 0.5 to 1.5 umol/L after 48 hrs Western blot analysis; assay type: functional, cell-based; details: dose micromol/L 0.5-1.5, time 48.0 hrs; outline: as §2
MGC-803 [11] = experiment: Cell cycle arrest in human MGC-803 cells assessed as accumulation at G2/M phase at 0.5 to 1.5 umol/L after 48 hrs by RNase/propidium iodide staining based flow cytometry; assay type: functional; details: dose micromol/L 0.5-1.5, time 48.0 hrs
Outline: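 MGC-803, SGC-7901 and HGC-27 cells were seeded in 6-well plates and treated 48 h with compound or DMSO. Cells were then harvested and fixed in 70% cold ethanol at 4 °C for 8 h, and cell-cycle phase distribution was quantified by flow cytometry.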

SGC-7901 [12] = experiment: Inhibition of colony formation in human SGC-7901 cells at 0.5 to 1.5 umol/L after 7 days by crystal violet staining based assay; assay type: functional, cell-based; details: dose micromol/L 0.5-1.5, time 7.0 day; outline: as §3
MGC-803 [13] = experiment: Cell cycle arrest at G2 phase in human MGC-803 cells assessed as downregulation of Cyclin B level at 0.5 to 1.5 umol/L after 48 hrs by Western blot analysis; assay type: functional, cell-based; details: dose micromol/L 0.5-1.5, time 48.0 hrs; outline: as §2
SGC-7901 [14] = experiment: Inhibition of Ras/Raf/MEK/ERK signalling pathway in human SGC-7901 cells assessed as decrease in MEK1 phosphorylation after 48 hrs by Western blot analysis; assay type: cell-based; details: dose micromol/L 0.5-1.5, time 48.0 hrs; outline: as §1
MGC-803 [15] = experiment: Inhibition of Akt/mTOR signalling pathway in human MGC-803 cells assessed as decrease in mTOR phosphorylation at Ser2448 residue at 0.5 to 1.5 umol/L after 48 hrs by Western blot analysis; assay type: cell-based; details: dose micromol/L 0.5-1.5, time 48.0 hrs; outline: as §1
MGC-803 [16] = experiment: Inhibition of Ras/Raf/MEK/ERK signalling pathway in human MGC-803 cells assessed as decrease in MEK1 phosphorylation after 48 hrs by Western blot analysis; assay type: cell-based; details: dose micromol/L 0.5-1.5, time 48.0 hrs; outline: as §1
SGC-7901 [17] = experiment: Inhibition of Ras/Raf/MEK/ERK signalling pathway in human SGC-7901 cells assessed as decrease in ERK1/2 phosphorylation after 48 hrs by Western blot analysis; assay type: cell-based; details: dose micromol/L 0.5-1.5, time 48.0 hrs; outline: as §1
GES1 = experiment: Cytotoxicity against human GES1 cells assessed as inhibition of cell proliferation after 48 hrs by MTT assay; assay type: cell-based; details: GES1, 48 h
Outline: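 Normal gastric epithelial GES-1 cells were exposed to compound for 48 h. MTT was then added for 4 h at 37 °C. Formazan was dissolved in DMSO after the supernatant was removed, and absorbance was read at 490 nm. IC50 was computed from three independent experiments, given as mean SD.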

MGC-803 [18] = experiment: Inhibition of Ras/Raf/MEK/ERK signalling pathway in human MGC-803 cells assessed as decrease in c-Raf phosphorylation after 48 hrs by Western blot analysis; assay type: cell-based; details: dose micromol/L 0.5-1.5, time 48.0 hrs; outline: as §1
HGC-27 [19] = experiment: Induction of apoptosis in human HGC-27 cells assessed as cleavage of caspase-7 at 0.5 to 1.5 umol/L after 48 hrs Western blot analysis; assay type: functional, cell-based; details: dose micromol/L 0.5-1.5, time 48.0 hrs; outline: as §2
MGC-803 [20] = experiment: Induction of apoptosis in human MGC-803 cells assessed as cleavage of PARP at 0.5 to 1.5 umol/L after 48 hrs Western blot analysis; assay type: functional, cell-based; details: dose micromol/L 0.5-1.5, time 48.0 hrs; outline: as §2
HGC-27 [21] = experiment: Cell cycle arrest at G2 phase in human HGC-27 cells assessed as downregulation of CDK1 level at 0.5 to 1.5 umol/L after 48 hrs by Western blot analysis; assay type: functional, cell-based; details: dose micromol/L 0.5-1.5, time 48.0 hrs; outline: as §2
HGC-27 [22] = experiment: Induction of apoptosis in human HGC-27 cells induction of DNA fragmentation at 0.5 to 1.5 umol/L after 48 hrs by imaging analysis; assay type: functional, cell-based; details: dose micromol/L 0.5-1.5, time 48.0 hrs
SGC-7901 [23] = experiment: Inhibition of Akt/mTOR signalling pathway in human SGC-7901 cells assessed as decrease in mTOR phosphorylation at Ser2448 residue at 0.5 to 1.5 umol/L after 48 hrs by Western blot analysis; assay type: cell-based; details: dose micromol/L 0.5-1.5, time 48.0 hrs; outline: as §1
SGC-7901 [24] = experiment: Induction of apoptosis in human SGC-7901 cells assessed as cleavage of PARP at 0.5 to 1.5 umol/L after 48 hrs Western blot analysis; assay type: functional, cell-based; details: dose micromol/L 0.5-1.5, time 48.0 hrs; outline: as §2
HGC-27 [25] = experiment: Inhibition of Ras/Raf/MEK/ERK signalling pathway in human HGC-27 cells assessed as effect on RAS level at 0.5 to 1.5 umol/L after 48 hrs by Western blot analysis; assay type: cell-based; details: dose micromol/L 0.5-1.5, time 48.0 hrs; outline: as §1
[26] = Selectivity index, ratio of IC50 for human GES1 cells to IC50 for human SGC-7901 cells assessed as inhibition of cell proliferation after 48 hrs by MTT assay; outline: as §4
MGC-803 [27] = experiment: Inhibition of Ras/Raf/MEK/ERK signalling pathway in human MGC-803 cells assessed as downregulation of c-Myc expression at 0.5 to 1.5 umol/L after 48 hrs by Western blot analysis; assay type: cell-based; details: dose micromol/L 0.5-1.5, time 48.0 hrs; outline: as §1

COc1cc(N(Cc2nc3ccccc3[nH]2)S(=O)(=O)c2ccc(C)cc2)cc(OC)c1OC
inactive: inhibition (HGC-27 [25])
14.9: Ratio IC50 [9]
6.6: Ratio IC50 [26]
active: inhibition (HGC-27 [1]) | Activity (HGC-27 [2]) | Activity (SGC-7901 [3]) Dose-dependent effect | Activity (HGC-27 [4]) | inhibition (HGC-27 [5]) | inhibition (HGC-27 [6]) Dose-dependent effect | Activity (HGC-27 [8]) | Activity (SGC-7901 [10]) | Activity (MGC-803 [11]) | inhibition (SGC-7901 [12]) | Activity (MGC-803 [13]) | inhibition (SGC-7901 [14]) Dose-dependent effect | inhibition (MGC-803 [15]) | inhibition (MGC-803 [16]) Dose-dependent effect | inhibition (SGC-7901 [17]) Dose-dependent effect | inhibition (MGC-803 [18]) Dose-dependent effect | Activity (HGC-27 [19]) | Activity (MGC-803 [20]) | Activity (HGC-27 [21]) | Activity (HGC-27 [22]) | inhibition (SGC-7901 [23]) | Activity (SGC-7901 [24]) | inhibition (MGC-803 [27])
15.2 µM: IC50 (GES1)
<2: fold change (FC) (SGC-7901 [7])
